Assay results as given in ChEMBL document CHEMBL1126132, “5,5-disubstituted hydantoins: syntheses and anti-HIV activity” (J Med Chem, 1992).

Columns and labels:
CCRF-CEM [1] = experiment: Compound was tested for antiviral activity by measuring its ability to inhibit HIV induced virus production in CEM cells; NT indicates nontoxic uM; assay type: functional, cell-based; details: Homo sapiens
Outline: (§1)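 Cytotoxicity was measured in uninfected cells with drug, in CEM or MT-2 at 5×10^3 per well. There were five half-log dilutions up to 100 μM, the highest concentration, in triplicate. Cells were incubated 6 days at 37 °C and viability was read by XTT. TC25 is the minimum concentration cutting viability by 25%; NT means nontoxic up to 100 μM.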

CCRF-CEM [2] = experiment: Inhibition of HIV-1 RF induced cytotoxicity in CEM cells; Inactive.; assay type: functional, cell-based
Outline: (§2)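 CEM cells at 5×10^3 per well were infected with HIV-1 RF at MOI 0.01, chosen to give complete cell killing by day 6. Five serial half-log dilutions starting at 100 μM were tested in triplicate. After 6 days at 37 °C, viability was read by XTT. IC50 is the minimum concentration inhibiting CPE by 50%, from semilog regression curve fitting.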

MT2 [3] = experiment: Compound was tested for antiviral activity by measuring its ability to inhibit HIV induced virus production in MT-2 cells; NT indicates nontoxic uM; assay type: functional, cell-based; outline: as §1
MT2 [4] = experiment: Inhibition of HIV-1 RF induced cytotoxicity in MT-2 cells; Inactive.; assay type: functional, cell-based
Outline: (§3)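 MT-2 cells at 5×10^3 per well were infected with HIV-1 RF at MOI 0.005, chosen to give complete killing at 6 days. Triplicate wells received five half-log dilutions from 100 μM. After 6 days at 37 °C, XTT colorimetry gave viability. IC50 is the minimum concentration reducing CPE by 50%, calculated by semilog regression.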

CCRF-CEM [5] = experiment: Compound was tested for antiviral activity by measuring its ability to inhibit HIV induced virus production in CEM cells; assay type: functional, Homo sapiens
[6] = tested on: Human immunodeficiency virus type 1 (RF/HAT ISOLATE); experiment: Inhibition of HIV-1 RF viral production in MT-2 cells.; assay type: functional, Human immunodeficiency virus 1, MT2
CCRF-CEM [7] = experiment: Compound was tested for antiviral activity by measuring its ability to inhibit HIV induced cell killing in CEM cells; assay type: functional, cell-based; details: Homo sapiens; outline: as §2
MT2 [8] = experiment: Compound was tested for antiviral activity by measuring its ability to inhibit HIV induced cell killing in MT-2 cells; assay type: functional, cell-based; details: Homo sapiens; outline: as §3

Row | SMILES | TC25 (CCRF-CEM [1]) | IC50 (CCRF-CEM [2]) | NT (MT2 [3]) | IC50 (MT2 [4]) | TC25 (MT2 [3]) | TC25 (CCRF-CEM [5]) [µM] | TC25 [6] [µM] | TC25 (MT2 [3]; Homo sapiens) | IC50 (CCRF-CEM [7]) [µM] | IC50 (MT2 [8]) [µM]
1 | O=C1NC(=O)C(CSc2ccncc2)(CSc2ccncc2)N1 | Nontoxic up to 100uM | Nontoxic up to 100uM | Nontoxic up to 100uM | Nontoxic up to 100uM |  |  |  |  |  | 
2 | O=C1NC(=O)C(CSCc2ccc(C(=O)O)cc2)(CSCc2ccc(C(=O)O)cc2)N1 | Nontoxic up to 100uM | Nontoxic up to 100uM |  | Nontoxic up to 100uM | Nontoxic up to 100uM |  |  |  |  | 
3 | O=C1NC(=O)C(CSc2ccccc2)(CSc2ccccc2)N1 |  | Nontoxic up to 100uM |  |  |  | 64 | 50 |  |  | 
4 | O=C1NC(=O)C(CSCC2CCCCC2)(CSCC2CCCCC2)N1 |  | Nontoxic up to 100uM |  | Nontoxic up to 100uM |  | 8 | 12 |  |  | 
5 | S=C1NC(=S)C(CSCc2ccccc2)(CSCc2ccccc2)N1 |  | Nontoxic up to 100uM |  |  |  | 16 | 16 |  |  | 
6 | O=C1NC(=O)C(CSCc2cccnc2)(CSCc2cccnc2)N1 | Nontoxic up to 100uM | Nontoxic up to 100uM |  | Nontoxic up to 100uM |  |  |  | Nontoxic up to 100uM |  | 
7 | O=C1NC(=O)C(CSC(=O)c2ccccc2)(CSC(=O)c2ccccc2)N1 |  |  |  | Nontoxic up to 100uM |  | 31 | 5 |  | 7 | 
8 | NC(CSCc1ccccc1)(CSCc1ccccc1)C(=O)O | Nontoxic up to 100uM | Nontoxic up to 100uM |  | Nontoxic up to 100uM |  |  | 60 |  |  | 
9 | O=C1NC(=O)C(COCc2ccccc2)(COCc2ccccc2)N1 |  | Nontoxic up to 100uM |  | Nontoxic up to 100uM |  | >100 | 87 |  |  | 
10 | Nc1ccc(CSCC2(CSCc3ccc(N)cc3)NC(=O)NC2=O)cc1 | Nontoxic up to 100uM |  |  |  |  |  | 16 |  | 88 | 6
11 | O=C1NC(=O)C(CSCc2ccccc2)N1 (configuration not stated) |  | Nontoxic up to 100uM |  |  |  | 5 | 2 |  |  | 
12 | O=C1NC(=O)C(CS)(CS)N1 |  |  |  | Nontoxic up to 100uM |  | 3 | 0.8 |  | 0.6 | 
13 | N#Cc1ccc(CSCC2(CSCc3ccc(C#N)cc3)NC(=O)NC2=O)cc1 |  |  |  | Nontoxic up to 100uM |  | 15 | 8 |  | 25 | 
14 | O=C1NC(=O)C(CSCc2ccncc2)(CSCc2ccncc2)N1 | Nontoxic up to 100uM |  |  | Nontoxic up to 100uM |  |  | 45 |  | 53 | 
15 | O=C1NC(=O)C(CSCc2ccccn2)(CSCc2ccccn2)N1 | Nontoxic up to 100uM | Nontoxic up to 100uM |  |  |  |  |  | Nontoxic up to 100uM |  | 81
16 | O=C1NC(=O)C(CSCCO)(CSCc2ccccc2)N1 (configuration not stated) | Nontoxic up to 100uM | Nontoxic up to 100uM |  | Nontoxic up to 100uM |  |  |  | Nontoxic up to 100uM |  | 
17 | O=C1NC(=O)C(CSCc2cccc3ccccc23)(CSCc2cccc3ccccc23)N1 | Nontoxic up to 100uM | Nontoxic up to 100uM |  | Nontoxic up to 100uM |  |  |  | Nontoxic up to 100uM |  | 
18 | COC(=O)c1ccc(CSCC2(CSCc3ccc(C(=O)OC)cc3)NC(=O)NC2=O)cc1 |  | Nontoxic up to 100uM |  | Nontoxic up to 100uM |  | 25 | 10 |  |  | 
19 | COc1ccc(CSCC2(CSCc3ccc(OC)cc3)NC(=O)NC2=O)cc1 |  |  |  | Nontoxic up to 100uM |  | 6 | 6 |  | 23 | 
20 | O=C1NC(=O)C(CSCc2ccccc2)(CSCc2ccccc2)N1 | Nontoxic up to 100uM | Nontoxic up to 100uM |  |  | Nontoxic up to 100uM |  |  |  |  | 17
21 | O=C1NC(=O)C(CSCc2ccc([N+](=O)[O-])cc2)(CSCc2ccc([N+](=O)[O-])cc2)N1 |  |  |  | Nontoxic up to 100uM |  | 9 | 5 |  | 19 | 
22 | O=C1NC(=O)C(CSCc2cccs2)(CSCc2cccs2)N1 | Nontoxic up to 100uM | Nontoxic up to 100uM |  | Nontoxic up to 100uM |  |  | 17 |  |  | 
23 | O=C1NC(=O)C(CS)(CSCc2ccccc2)N1 (configuration not stated) |  | Nontoxic up to 100uM |  |  |  | 34 | 50 |  |  | 
24 | O=C1NC(=O)C(CSCc2ccc(Br)cc2)(CSCc2ccc(Br)cc2)N1 |  | Nontoxic up to 100uM |  | Nontoxic up to 100uM |  | 16 | 7 |  |  | 
